Screens from PubChem BioAssay.
In the library only some 0.79% were active in any assay of this set; here they are far more common.
mIAP activ – activators of mouse IAP, primary screen, biochemical, luminescence, uHTS; activation factor at 10 µM; muIAP, CDP-Star luminescence, 30 min; stronger effect = higher value; 1 = vehicle-only enzyme signal, 0 = enzyme-free wells; hit rate 0.24% among 330,000; intestinal alkaline phosphatase [Mus musculus];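 active = activation factor of at least 2 at 20 µM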
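System: mouse IAP enzyme. Reagent: CDP-Star chemiluminescent phosphatase substrate. Benchmarks: DMSO wells, no-enzyme wells. Times: 30 min enzyme-substrate-compound incubation at room temperature. Detection: luminescence from enzymatic CDP-Star hydrolysis. Doses: test compounds delivered from DMSO solution.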
bIAP inhibitor – bovine intestinal alkaline phosphatase inhibitors, primary screen, selectivity assay for TNAP inhibitor project, biochemical, bovine IAP, CDP-star luminescence. alkaline phosphatase, intestinal [Bos taurus]. AID 1019, 2008. purified bovine IAP, 30 min. inhibition, % at 20 µM. 190,000 tested, under 10 active;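 active = over 50% inhibition of intestinal alkaline phosphatase at 20 µM in the single-dose screen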
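test system = bovine IAP enzyme | medium = DEA buffer 100 mM, pH 9.8, with MgCl2 1.0 mM, ZnCl2 0.02 mM | detection = luminescence | dosing = single compound dose of 20 µM, 2% DMSO final | incubation = 30 min reaction at room temperature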
hIAP act – human IAP activators, primary screen, biochemical, luminescence, uHTS | activation factor at 10 µM | Intestinal-type alkaline phosphatase (Homo sapiens), P09923 | hit rate 0.16% among 330,000 | AID 2524, 2010 | purified human IAP, CDP-Star luminescence, 30 min; stronger effect = higher value; 1 = vehicle-only enzyme, 0 = enzyme-free background;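 active = activation factor of the enzyme at least 2-fold when tested at 20 µM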
Target sequence (P09923 whole entry, looked up): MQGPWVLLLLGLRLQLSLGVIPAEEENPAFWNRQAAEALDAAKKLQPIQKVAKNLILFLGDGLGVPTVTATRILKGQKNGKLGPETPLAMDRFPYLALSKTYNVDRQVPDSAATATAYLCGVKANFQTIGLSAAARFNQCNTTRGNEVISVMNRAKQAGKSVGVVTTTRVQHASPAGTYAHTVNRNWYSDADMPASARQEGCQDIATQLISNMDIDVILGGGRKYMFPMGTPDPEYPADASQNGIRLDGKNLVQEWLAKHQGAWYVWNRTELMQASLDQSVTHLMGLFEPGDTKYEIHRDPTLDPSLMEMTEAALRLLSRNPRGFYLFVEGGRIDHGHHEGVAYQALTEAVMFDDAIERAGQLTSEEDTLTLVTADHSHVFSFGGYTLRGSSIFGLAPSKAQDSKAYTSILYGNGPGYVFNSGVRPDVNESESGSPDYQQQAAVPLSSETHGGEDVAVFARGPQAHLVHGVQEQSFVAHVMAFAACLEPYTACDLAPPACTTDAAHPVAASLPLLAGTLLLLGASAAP
hIAP inh – human IAP inhibitors, primary screen, biochemical, luminescence, uHTS. purified IAP, CDP-Star luminescence, 30 min. inhibition, % at 10 µM. hit rate 0.12% among 330,000. AID 2544, 2010;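 active = inhibition reaching a set limit with compound at 10 µM in the primary screen, cut at about 35% in these data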
bIAP act – bovine intestinal alkaline phosphatase activators, primary screen, biochemical, bovine IAP, CDP-star luminescence | alkaline phosphatase, intestinal [Bos taurus] | purified bovine IAP, 30 min; stronger effect = higher value; fold of DMSO-control signal, blank-subtracted | activation factor at 20 µM | hit rate 0.17% among 200,000;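 active = activation factor of 2 or more at 20 µM, a signal rise over negative controls twice the positive control's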
mIAP inh – inhibitors of mouse IAP, primary screen, biochemical, luminescence, uHTS; intestinal alkaline phosphatase [Mus musculus]; purified mouse IAP, CDP-Star luminescence, 30 min; inhibition, % at 10 µM; hit rate 0.2% among 330,000; AID 2806, 2010;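 active = inhibition of at least 40% at 10 µM in the primary screen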
hIAP act confirm – human IAP activators, confirmation, biochemical, luminescence, single concentration, uHTS hits | activation (%Activity, negative = activation), % at 8.3 µM | purified IAP, CDP-Star luminescence, 30 min; stronger effect = lower value | shares compounds with hIAP act | hit rate 10% among 880;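 active = at least twofold enzyme activation in any of six single-dose repeats, which the averaged readout prints as negative percent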
mIAP inh confirm – inhibitors of mouse IAP, confirmation, biochemical, luminescence, single concentration | shares compounds with mIAP inh | purified mouse IAP, CDP-Star luminescence, 30 min | inhibition, % at 10 µM | hit rate 4.7% among 11,000 | AID 434971, 2010;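 active = inhibition of at least 40% at 10 µM in either of the two replicates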
Large screens that a line does not name were inactive (follow-up assays come after a bar, where shown).

C[C@H](CO)N1C[C@H](C)[C@@H](CN(C)C(=O)NC2CCCCC2)Oc2ccc(NC(=O)NC3CCCCC3)cc2C1=O	none (no result: bIAP inhibitor, bIAP act)
O=C(NCc1n[nH]c(=O)c2ccccc12)C1CC(=O)N(c2ccccc2)C1 (stereo unspecified)	none (no result: bIAP inhibitor, bIAP act)
Cc1noc(C)c1C(=O)Nc1ccc(S(=O)(=O)N2CCCCC2)cc1	none (no result: bIAP inhibitor, bIAP act)
O=C(O)c1cc(S(=O)(=O)Nc2ccc3oc(=O)sc3c2)ccc1O	mIAP inh 65 | mIAP inh confirm 72
Cc1nc2cc(NC(=O)NCc3ccc4c(c3)OCO4)ccc2o1	none
CCOC(=O)Cc1csc(NC(=O)CN2C(=O)c3ccccc3C2=O)n1	none (no result: bIAP inhibitor, bIAP act)
CC(C)N1C(=O)N(c2cccc(Cl)c2)C(C)(O)CC1(C)C (stereo unspecified)	none (no result: bIAP inhibitor, bIAP act)
COc1cccc(/C=N/NC(=O)CNC(=O)COc2ccccc2)c1O	none (no result: bIAP inhibitor, bIAP act)
O=C1/C(=C\c2cccc(O)c2O)SC(=S)N1Cc1ccccc1	hIAP inh 44.8, mIAP inh 41.0 (no result: bIAP inhibitor, bIAP act) | hIAP act confirm inactive | mIAP inh confirm 63.3
CN(CC(=O)NC(c1ccccc1)c1ccccc1)Cc1nc2ccccc2c(=O)[nH]1	mIAP activ 2.09, hIAP act 2.22, bIAP act 2.5 | hIAP act confirm inactive | mIAP inh confirm inactive
CCn1nc(C)c(CN2CCC(C(=O)Nc3cccc(-c4cccc(Cl)c4)c3)CC2)c1C	mIAP activ 8.19, hIAP act 8.75 (no result: bIAP inhibitor, bIAP act) | hIAP act confirm inactive | mIAP inh confirm inactive
CC(OC(=O)c1cc(S(=O)(=O)N2CCOCC2)ccc1Br)C(=O)N1CCOCC1 (stereo unspecified)	none (no result: bIAP inhibitor, bIAP act)
CCOC(=O)C1=C(C)N=c2s/c(=C/c3cccc([N+](=O)[O-])c3O)c(=O)n2C1c1ccc(OC)cc1OC (stereo unspecified)	mIAP inh 43.2 (no result: bIAP inhibitor, bIAP act) | mIAP inh confirm 44.4
CC(C)n1cc(CN2CCC(C(=O)Nc3cccc(-c4cccc(Cl)c4)c3)CC2)cn1	mIAP activ 5.95, hIAP act 8.78 (no result: bIAP inhibitor, bIAP act) | hIAP act confirm -96.7 | mIAP inh confirm inactive
Cc1c(CN2CCC(C(=O)Nc3cccc(-c4cccc(Cl)c4)c3)CC2)cnn1C	mIAP activ 5.02, hIAP act 6.44 (no result: bIAP inhibitor, bIAP act) | hIAP act confirm inactive | mIAP inh confirm inactive
O=C(O)CC(CCc1ccccc1)OC1OC(CO)C(O)C(O)C1O (stereo unspecified)	mIAP inh 76.2 (no result: bIAP inhibitor, bIAP act) | mIAP inh confirm 79.7
CC(NC(=O)C1CCN(C(=O)c2ccc(F)cc2)CC1)c1ccc(S(N)(=O)=O)cc1 (stereo unspecified)	none (no result: bIAP inhibitor, bIAP act)
CCOc1cc(/C=C(/NC(C)=O)C(=O)O)cc(Cl)c1OCc1ccc(Br)cc1	none (no result: bIAP inhibitor, bIAP act)
COc1ccc(CNc2ncnc3c2[nH]c2cc(OC)c(OC)cc23)cc1	none (no result: bIAP inhibitor, bIAP act)
O=C(Nc1cccc(-c2cccc(Cl)c2)c1)C1CCN(Cc2ccon2)CC1	mIAP activ 2.33, hIAP act 2.01 (no result: bIAP inhibitor, bIAP act) | hIAP act confirm inactive | mIAP inh confirm inactive
NC1=NC(=O)/C(=C\c2ccc(-c3ccc(Cl)cc3)o2)S1	none (no result: bIAP inhibitor, bIAP act)
C/C(CC(=O)Nc1ccc2ccccc2c1)=N\NC(=O)c1ccc(O)c(O)c1	mIAP inh 46.5 (no result: bIAP inhibitor, bIAP act) | mIAP inh confirm 67.0
Cc1cccc(NC(=S)NNC(=O)Cc2ccccc2)c1	none
O=C(NCCCCc1ccccc1)NC[C@@H]1CC[C@@H](Cc2ccc(-c3ccccc3)cc2)O1	mIAP activ 4.84 (no result: bIAP inhibitor, hIAP act, hIAP inh, bIAP act) | mIAP inh confirm inactive
N#C/C(=C\c1ccc(O)c(O)c1)C(=O)c1ccc(O)c(O)c1	hIAP inh 37.4, mIAP inh 86.6 (no result: bIAP inhibitor, bIAP act) | hIAP act confirm inactive | mIAP inh confirm 86.5
Cc1ccc(N2CC(C(=O)Nc3ccccc3C(=O)NC3CCCCC3)CC2=O)cc1C (stereo unspecified)	none (no result: bIAP inhibitor, bIAP act)
C#CCOCCOCCOCCNc1nc(N2CCN(C(=O)CCCCCCCCCCNC(=O)[C@@H](CCSC)n3cc(CCO)nn3)CC2)nc(N2CCN(C(=O)CCCCCCCCCCNC(=O)[C@H](CCCN=C(N)N)n3cc(C[C@@H](C)CC)nn3)CC2)n1	mIAP activ 7.7 (no result: bIAP inhibitor, bIAP act) | mIAP inh confirm inactive
CCOc1ccc(C2Nc3ccc4ccccc4c3-c3c2c(=O)oc2ccccc32)cc1 (stereo unspecified)	none
O=C(NC1CCCCCC1)c1ccc(CN2CCOCC2)cc1	none
C/C(=N\NC(=O)C1CCCC1)c1ccc(C(C)C)cc1	none (no result: bIAP inhibitor, bIAP act)
C[C@H](CO)N1C[C@H](C)[C@@H](CN(C)C(=O)Nc2ccc(C(F)(F)F)cc2)Oc2ccc(NC(=O)Nc3ccc(C(F)(F)F)cc3)cc2C1=O	none (no result: bIAP inhibitor, bIAP act)
COc1cc2c(cc1OC)CN(C(=O)c1ccc(Cl)c(S(=O)(=O)N3CCCC3)c1)CC2	none (no result: bIAP inhibitor, bIAP act)
O=C1CC(c2ccc(O)c(O)c2)Oc2cc(O)cc(O)c21 (stereo unspecified)	hIAP inh 44.2, mIAP inh 56.2 (no result: bIAP inhibitor, bIAP act) | hIAP act confirm inactive | mIAP inh confirm 52.6
N#C/C(=C\c1ccc(O)c(O)c1)C(=O)N1CCCC1	none
Cc1noc(C)c1C(=O)N(CC(=O)Nc1ccc(Cl)c(C(F)(F)F)c1)Cc1ccco1	none (no result: bIAP inhibitor, bIAP act)
O=C(N/C=C/c1ccccc1)Nc1ccc(Cl)cc1	mIAP activ 3.95 | mIAP inh confirm inactive
c1ccc(-c2nccc(-c3ccco3)n2)nc1	none
CCC1CCC(C(=O)NNC(=O)c2cc(-c3ccco3)[nH]n2)CC1 (stereo unspecified)	hIAP act 2.05, mIAP inh 54.8 | hIAP act confirm inactive | mIAP inh confirm 59.7
Cc1cccc(NC(=O)NC2CCCc3ccccc32)c1 (stereo unspecified)	mIAP activ 2.7 (no result: bIAP inhibitor, bIAP act) | mIAP inh confirm inactive
CN(C(=O)CS(=O)(=O)c1cn(CC(=O)N2CCCC2)c2ccccc12)c1ccccc1	none (no result: bIAP inhibitor, bIAP act)
NS(=O)(=O)c1ccc(-c2ccc(/C=C3\SC(=S)N(C4CCS(=O)(=O)C4)C3=O)o2)cc1 (stereo unspecified)	mIAP inh 80.2 (no result: bIAP inhibitor, bIAP act) | mIAP inh confirm 87.4
Cc1cc(C)c(S(=O)(=O)Nc2ccc(O)c(Sc3ncn[nH]3)c2)cc1C	mIAP inh 79.1 (no result: bIAP inhibitor, bIAP act) | mIAP inh confirm 86.5
Nc1c(/C=C2/C=CC(=O)C(O)=C2)c(=O)nc2sc(CC(=O)N3CCCC3)nn12	hIAP inh 47.7, mIAP inh 58.3 (no result: bIAP inhibitor, bIAP act) | hIAP act confirm inactive | mIAP inh confirm 78.3
O=C(O)c1ccccc1-c1ccc(/C=c2\sc3nc4cc(Br)cnc4n3c2=O)o1	mIAP inh 78.2 | mIAP inh confirm 74.6
CCOc1ccc(N(CC(=O)N2CCOCC2)S(=O)(=O)c2ccc(F)cc2)cc1	none (no result: bIAP inhibitor, bIAP act)
COc1cccc(C(=O)NC2CC3CCCC(C2)N3CC(=O)Nc2ccccc2C(F)(F)F)c1 (stereo unspecified)	none (no result: bIAP inhibitor, bIAP act)
